Results: ChEMBL document CHEMBL1147658, “[2-11C]isopropyl-, [1-11C]ethyl-, and [11C]methyl-labeled phenoxyphenyl acetamide derivatives as positron emission tomography ligands for the peripheral benzodiazepine receptor: radiosynthesis, uptake, and in vivo binding in brain” (J Med Chem, 2006)

Tests used:
Translocator protein [1] = molecular target: T1, Translocator protein (Rattus norvegicus, UniProt P16257); assay: Displacement of [11C][…] from Sprague-Dawley rat brain PBR; assay type: tissue-based
T1 sequence (P16257 whole entry, looked up): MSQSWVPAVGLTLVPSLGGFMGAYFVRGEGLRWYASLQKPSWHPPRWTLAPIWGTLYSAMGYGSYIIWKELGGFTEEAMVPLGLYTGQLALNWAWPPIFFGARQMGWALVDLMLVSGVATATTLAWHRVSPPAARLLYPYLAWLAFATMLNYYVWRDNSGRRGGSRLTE

Translocator protein [2] = molecular target: T1, Translocator protein; assay: Displacement of [11C]DAA1106 from Sprague-Dawley rat brain PBR; assay type: tissue-based
[3] = molecular target: GABA-A receptor; anion channel; assay: Displacement of [11C]Flumazenil from Sprague-Dawley rat brain CBR; assay type: tissue-based
[4] = Distribution coefficient of the compound, log D; assay type: physicochemical; conditions: octanol/water
Outline: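 [11C]ligand (3-5 MBq) shaken with 1-octanol and 10 mM phosphate buffer pH 7.4, 5 mL each, then equilibrated 1 h at room temperature. Both phases counted by gamma counter; log D taken as the organic/aqueous concentration ratio (n=3).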

Rattus norvegicus [5] = assay: Ratio for decrease in uptake in iv dosed Sprague-Dawley rat brain cerebellum to frontal cortex after 30 mins per gram of wet tissue in presence of 1 mg/kg DAA1106; assay type: ADME, organism-based; set-up: dose 1 mg/kg, route intravenous; conditions: in vivo, 0.5 h
Outline: (§1)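 Rats given [11C]ligand 45-50 MBq iv, alone or mixed with nonradioactive DAA1106 (1 mg/kg in 10% EtOH/saline). Killed 30 min later under ether. Brains frozen, cut into 20 µm sagittal cryosections and exposed to imaging plates for 60 min. Regional radioactivity read by bioimaging analyzer; brain uptake expressed as % injected dose per gram wet tissue (n=3).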

[6] = Plasma half life in iv dosed monkey; assay type: ADME, organism-based, Macaca mulatta; conditions: rhesus monkey
Outline: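 Monkey given [11C]ligand 70-80 MBq iv. Arterial blood drawn at 1, 2, 5, 10, 20, 30 and 60 min. Plasma deproteinized with CH3CN and analysed by radio-HPLC for percentage of unchanged ligand.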

Rattus norvegicus [7] = assay: Decrease in uptake in iv dosed Sprague-Dawley rat brain striatum after 30 mins per gram of wet tissue in presence of 1 mg/kg DAA1106; assay type: ADME, organism-based; set-up: dose 1 mg/kg, route intravenous; conditions: in vivo, 0.5 h; outline: as §1
Rattus norvegicus [8] = assay: Decrease in uptake in iv dosed Sprague-Dawley rat brain frontal cortex after 30 mins per gram of wet tissue in presence of 1 mg/kg DAA1106; assay type: ADME, organism-based; set-up: dose 1 mg/kg, route intravenous; conditions: in vivo, 0.5 h; outline: as §1
Rattus norvegicus [9] = assay: Decrease in uptake in iv dosed Sprague-Dawley rat brain olfactory bulb after 30 mins per gram of wet tissue in presence of 1 mg/kg DAA1106; assay type: ADME, organism-based; set-up: dose 1 mg/kg, route intravenous; conditions: in vivo, 0.5 h; outline: as §1
Rattus norvegicus [10] = assay: Uptake in iv dosed Sprague-Dawley rat brain after 30 mins per gram of wet tissue; assay type: ADME, organism-based; conditions: in vivo, 0.5 h; outline: as §1
Rattus norvegicus [11] = assay: Ratio for decrease in uptake in iv dosed Sprague-Dawley rat brain striatum to frontal cortex after 30 mins per gram of wet tissue in presence of 1 mg/kg DAA1106; assay type: ADME, organism-based; set-up: dose 1 mg/kg, route intravenous; conditions: in vivo, 0.5 h; outline: as §1
Rattus norvegicus [12] = assay: Ratio for decrease in uptake in iv dosed Sprague-Dawley rat brain olfactory bulb to frontal cortex after 30 mins per gram of wet tissue in presence of 1 mg/kg DAA1106; assay type: ADME, organism-based; set-up: dose 1 mg/kg, route intravenous; conditions: in vivo, 0.5 h; outline: as §1
Rhesus monkey [13] = assay: Decrease in uptake in iv dosed rhesus monkey brain occipital cortex after 90 mins in presence of 1 mg/kg DAA1106; assay type: ADME, organism-based, Macaca mulatta; set-up: dose 1 mg/kg, route intravenous; conditions: in vivo, 1.5 h
Outline: (§2)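 One awake male rhesus monkey (about 7.5 kg) imaged by 3D dynamic PET for 90 min after [11C]ligand 70-80 MBq iv. Blocker given iv 2 min before tracer: DAA1106 1 mg/kg, or PK11195 5 mg/kg, each in 10% EtOH/saline. Time-activity curves taken from 5 mm ROI on occipital cortex, as % dose/mL.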

Rattus norvegicus [14] = assay: Decrease in uptake in iv dosed Sprague-Dawley rat brain cerebellum after 30 mins per gram of wet tissue in presence of 1 mg/kg DAA1106; assay type: ADME, organism-based; set-up: dose 1 mg/kg, route intravenous; conditions: in vivo, 0.5 h; outline: as §1
Rhesus monkey [15] = assay: Decrease in uptake in iv dosed rhesus monkey brain occipital cortex after 90 mins in presence of 5 mg/kg […]; assay type: ADME, organism-based, Macaca mulatta; set-up: dose 5 mg/kg, route intravenous; conditions: in vivo, 1.5 h; outline: as §2

Ki (Translocator protein [1]) | Ki (Translocator protein [2]) | Ki [3] | logD [4] | Ratio (Rattus norvegicus [5]) | half-life [6] | Drug uptake (Rattus norvegicus [7]) | Drug uptake (Rattus norvegicus [8]) | Drug uptake (Rattus norvegicus [9]) | Drug uptake (Rattus norvegicus [10]) | Ratio (Rattus norvegicus [11]) | Ratio (Rattus norvegicus [12]) | Drug uptake (Rhesus monkey [13]) | Drug uptake (Rattus norvegicus [14]) | Drug uptake (Rhesus monkey [15]) | SMILES
0.19 nM | 0.68 nM | > 1000 nM | 4.02 |  |  |  |  |  |  |  |  |  |  |  | CC(=O)N(Cc1ccccc1OC(C)C)c1ccc(Cl)cc1Oc1ccccc1
0.074 nM | 0.31 nM | > 1000 nM | 3.74 |  |  |  |  |  |  |  |  |  |  |  | COc1ccccc1CN(C(C)=O)c1ccc(Cl)cc1Oc1ccccc1
 |  |  |  | 1 | 13 min | 63% | 63% | 43% | 0.17% | 1 | 1.5 |  |  |  | CC(=O)N(Cc1ccccc1O[11CH](C)C)c1ccc(Cl)cc1Oc1ccccc1
 |  |  |  | 1 | 21 min | 63% | 63% | 37% | 0.32% | 1 | 2.3 | 60% |  |  | CC(=O)N(Cc1ccccc1O[11CH3])c1ccc(Cl)cc1Oc1ccccc1
 |  |  |  | 1 | 20 min | 63% | 63% | 33% | 0.27% | 1 | 1.5 |  |  |  | C[11CH2]Oc1ccccc1CN(C(C)=O)c1ccc(Cl)cc1Oc1ccccc1
0.098 nM | 0.41 nM | > 1000 nM | 3.81 |  |  |  |  |  |  |  |  |  |  |  | CCOc1ccccc1CN(C(C)=O)c1ccc(Cl)cc1Oc1ccccc1
0.095 nM |  | > 1000 nM |  |  |  |  |  |  |  |  |  |  |  |  | COc1ccc(OC)c(CN(C(C)=O)c2cc(F)ccc2Oc2ccccc2)c1
 |  | > 1000 nM |  |  |  |  |  |  |  |  |  |  | 44% | 70% | CCC(C)N(C)C(=O)c1cc2ccccc2c(-c2ccccc2Cl)n1 (configuration not stated) [PK-11195]
